Assays:
[1] = test system: Sarcoma-180; experiment: Antitumor activity against mouse Sarcoma 180 cells allografted in mouse assessed as reduction in tumor growth at 50 mg/kg, ip qd for 8 days measured one day after last treatment relative to control; type: functional; conditions: Sarcoma-180, ip, route intraperitoneal, read-out: TGI
In short: (§1)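 Female CD mice (18-20 g) implanted subcutaneously with 3×10^7 Sarcoma 180 tumor cells in the right ventrolateral area. Doses tested were 100, 50, 25 and 12.5 mg/kg.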

[2] = test system: Sarcoma-180; experiment: Antitumor activity against mouse Sarcoma 180 cells allografted in mouse assessed as reduction in tumor growth at 12.5 mg/kg, ip qd for 8 days measured one day after last treatment relative to control; type: functional; conditions: Sarcoma-180, ip, route intraperitoneal, read-out: TGI; in short: as §1
[3] = test system: Mus musculus; experiment: Toxicity in mouse allografted with mouse Sarcoma 180 cells assessed as mortality at 25 mg/kg, ip qd for 8 days measured one day after last treatment relative to control; type: organism-based; parameters: dose 25 mg/kg, route intraperitoneal; conditions: in vivo, 192 h; in short: as §1
[4] = test system: Sarcoma-180; experiment: Antitumor activity against mouse Sarcoma 180 cells allografted in mouse assessed as reduction in tumor growth at 25 mg/kg, ip qd for 8 days measured one day after last treatment relative to control; type: functional; conditions: Sarcoma-180, ip, route intraperitoneal, read-out: TGI; in short: as §1
[5] = test system: Mus musculus; experiment: Toxicity in mouse allografted with mouse Sarcoma 180 cells assessed as mortality at 12.5 mg/kg, ip qd for 8 days measured one day after last treatment relative to control; type: organism-based; parameters: dose 12.5 mg/kg, route intraperitoneal; conditions: in vivo, 192 h; in short: as §1
[6] = test system: Mus musculus; experiment: Toxicity in mouse allografted with mouse Sarcoma 180 cells assessed as mortality at 50 mg/kg, ip qd for 8 days measured one day after last treatment relative to control; type: organism-based; parameters: dose 50 mg/kg, route intraperitoneal; conditions: in vivo, 192 h; in short: as §1
[7] = test system: Sarcoma-180; experiment: Antitumor activity against mouse Sarcoma 180 cells allografted in mouse assessed as reduction in tumor growth at 100 mg/kg, ip qd for 8 days measured one day after last treatment relative to control; type: functional; conditions: Sarcoma-180, ip, route intraperitoneal, read-out: TGI; in short: as §1
[8] = test system: Mus musculus; experiment: Toxicity in mouse allografted with mouse Sarcoma 180 cells assessed as mortality at 100 mg/kg, ip qd for 8 days measured one day after last treatment relative to control; type: organism-based; parameters: dose 100 mg/kg, route intraperitoneal; conditions: in vivo, 192 h; in short: as §1

Nc1cc2nc[nH]c2c(=O)[nH]1 [DEZAGUANINE]
inhibition in vivo at 50 mg/kg [1]: 74.2% | inhibition in vivo at 12.5 mg/kg [2]: 46.2% | Activity [3]: Non-toxic | inhibition in vivo at 25 mg/kg [4]: 78.2% | Activity [5]: Non-toxic | Activity [6]: Non-toxic | inhibition in vivo at 100 mg/kg [7]: 89.6% | Activity [8]: Toxic

Nc1cc2c(ncn2[C@H]2O[C@H](CO)[C@@H](O)[C@@H]2O)c(=O)[nH]1
inhibition in vivo at 100 mg/kg [7]: 24.2% | Activity [8]: Non-toxic

Nc1cc2c(ncn2[C@@H]2O[C@H](CO)[C@@H](O)[C@@H]2O)c(=O)[nH]1
inhibition in vivo at 100 mg/kg [7]: 16% | Activity [8]: Non-toxic

Nc1cc2ncn([C@H]3O[C@H](CO)[C@@H](O)[C@@H]3O)c2c(=O)[nH]1
inhibition in vivo at 100 mg/kg [7]: 0% | Activity [8]: Non-toxic

Nc1cc2ncn([C@@H]3O[C@H](CO)[C@@H](O)[C@@H]3O)c2c(=O)[nH]1
inhibition in vivo at 100 mg/kg [7]: 5.6% | Activity [8]: Non-toxic

— ChEMBL document CHEMBL3244153, “Synthesis of arabinofuranosyl derivatives of 3-deazaguanine” (J Med Chem, 1979)
